# Test results taken from paper PMC3741069 (Biochemistry, 2013).
# Numbering of substitutions follows the chain as printed.
# Assays:
# Assay in all cases: spectral perturbation titration
# Type in all cases: binding
# [1] = target: T1, nitrate reductase (NarB) (Synechococcus elongatus, UniProt P39458, R84Q)
# T1 sequence (P39458 15-729 R84Q): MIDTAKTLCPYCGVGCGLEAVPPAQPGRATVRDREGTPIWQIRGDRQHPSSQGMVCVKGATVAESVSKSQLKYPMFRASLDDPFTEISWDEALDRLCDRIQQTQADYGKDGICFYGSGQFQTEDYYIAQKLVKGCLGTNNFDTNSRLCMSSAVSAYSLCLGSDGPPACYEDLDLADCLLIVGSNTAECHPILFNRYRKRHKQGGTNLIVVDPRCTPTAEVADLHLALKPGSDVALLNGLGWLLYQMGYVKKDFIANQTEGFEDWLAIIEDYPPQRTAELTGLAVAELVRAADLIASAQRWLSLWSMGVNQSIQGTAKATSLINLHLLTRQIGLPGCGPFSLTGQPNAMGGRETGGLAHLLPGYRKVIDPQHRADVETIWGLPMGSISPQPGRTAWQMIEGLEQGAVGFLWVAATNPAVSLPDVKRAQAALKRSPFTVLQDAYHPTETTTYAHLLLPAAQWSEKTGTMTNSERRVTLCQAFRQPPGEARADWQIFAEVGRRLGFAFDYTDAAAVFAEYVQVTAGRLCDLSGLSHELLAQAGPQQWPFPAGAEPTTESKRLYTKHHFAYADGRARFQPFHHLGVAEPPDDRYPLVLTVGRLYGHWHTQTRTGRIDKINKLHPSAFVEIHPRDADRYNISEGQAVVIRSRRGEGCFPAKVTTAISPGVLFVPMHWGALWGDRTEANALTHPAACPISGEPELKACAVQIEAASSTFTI
# In short: (§1)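 Single-residue NarB variants were made by site-directed mutagenesis and expressed and purified as for wild type (His6, Co affinity, DEAE, gel filtration). Complex formation with ferredoxin or nitrate was followed by difference absorbance at variant-specific wavelength pairs chosen for signal:noise. The change at saturating nitrate was taken as 100% complex. Kd came from fitting perturbation magnitude against ligand concentration to a single binding isotherm.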
# [2] = target: T2, nitrate reductase (NarB) (Synechococcus elongatus, UniProt P39458, R160Q)
# T2 sequence (P39458 15-729 R160Q): T1 sequence (P39458 15-729 R84Q) with Q70R, R146Q
# In short: as §1
# [3] = target: T3, nitrate reductase (NarB) (Synechococcus elongatus, UniProt P39458, K144R)
# T3 sequence (P39458 15-729 K144R): T1 sequence (P39458 15-729 R84Q) with Q70R, K130R
# In short: as §1
structure (smiles),measurement,setting,value
O=[N+]([O-])O [nitrate],Kd,[1],5.5 ± 2.2 µM
same,Kd,[2],1.5 ± 0.4 µM
same,Kd,[3],13.4 ± 3 µM
